Rows were chosen to be rich in hits. Some 12% of all compounds tested hit in one or more screens of this group.
L major viab: inhibitors of Leishmania major promastigote growth | actives 9% (n = 200,000) | Leishmania major promastigotes, resazurin fluorescence viability | AID 1063 | inhibition, % at 10 µM;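 note: promastigotes grown with compound for 44 hours at 28 °C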
CHOP inhibitor: CHOP inhibition in unfolded protein response. AID 2732. actives 3.8% (n = 220,000). CHO-K1 CHOP-promoter luciferase, tunicamycin-induced, 15-18 h. inhibition, % at 10 µM;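 active = compounds that reduced the stress-induced luciferase reporter signal by more than about 70% of percent inhibition, limit read from the data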;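 note: 0% = tunicamycin plus vehicle and 100% = wells without tunicamycin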
Arbovirus anti: arbovirus infection inhibition. arbovirus infection cell-based antiviral screen. inhibition, % at 10 µM. actives 0.37% (n = 200,000). AID 1251; in the data active = inhibition above about 30%
Rad51 HR inh: Rad51 (human) homologous recombination inhibition; inhibition, % at 10 µM; actives 0.085% (n = 200,000); AID 1385; hRad51 DNA strand exchange, fluorescence dequenching; Q06609;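 active = inhibition above 40% at the single screening dose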;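 note: 0% = DMSO control wells and 100% = blanks with heterologous ssDNA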
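material = hRad51 filaments on single-stranded DNA | timing = filaments 15 min 37 °C, then compound 30 min | signal = FRET fluorescence dequenching, excitation 485 nm, emission 520 nm | benchmarks = control wells and blank wells on each plate | evaluation = percent inhibition relative to plate controls and blanks | compound = 10 µM final, single point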
PKD1 inh: PKD1 (human) kinase inhibition; actives 0.056% (n = 200,000); PKD1 kinase fluorescence polarization assay; inhibition, % (test concentration not listed)
Target sequence (Q15139 whole entry, looked up): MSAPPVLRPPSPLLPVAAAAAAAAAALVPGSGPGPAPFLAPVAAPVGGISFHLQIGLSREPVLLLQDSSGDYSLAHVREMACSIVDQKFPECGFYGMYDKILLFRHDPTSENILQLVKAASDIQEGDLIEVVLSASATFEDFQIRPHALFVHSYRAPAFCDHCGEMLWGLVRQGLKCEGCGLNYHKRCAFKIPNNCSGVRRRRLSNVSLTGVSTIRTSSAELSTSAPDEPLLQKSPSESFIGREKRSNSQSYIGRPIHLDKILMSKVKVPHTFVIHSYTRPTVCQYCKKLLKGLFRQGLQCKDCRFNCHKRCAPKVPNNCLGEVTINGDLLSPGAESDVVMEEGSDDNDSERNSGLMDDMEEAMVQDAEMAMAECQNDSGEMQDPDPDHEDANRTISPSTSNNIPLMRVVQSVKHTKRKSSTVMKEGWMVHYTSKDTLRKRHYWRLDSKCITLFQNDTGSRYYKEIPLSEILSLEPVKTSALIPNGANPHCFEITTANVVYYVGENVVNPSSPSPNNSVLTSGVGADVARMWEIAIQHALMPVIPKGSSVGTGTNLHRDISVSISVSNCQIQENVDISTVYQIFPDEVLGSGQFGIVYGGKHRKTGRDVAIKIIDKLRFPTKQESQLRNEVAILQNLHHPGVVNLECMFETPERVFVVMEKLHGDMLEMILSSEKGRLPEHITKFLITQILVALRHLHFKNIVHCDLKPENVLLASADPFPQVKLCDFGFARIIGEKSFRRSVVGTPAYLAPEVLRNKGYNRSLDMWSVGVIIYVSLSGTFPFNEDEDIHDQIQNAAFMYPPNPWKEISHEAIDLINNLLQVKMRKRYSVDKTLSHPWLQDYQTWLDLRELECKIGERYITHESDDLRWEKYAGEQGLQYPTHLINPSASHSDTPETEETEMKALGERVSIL
Wee1 stabilizer: inhibitors of human Wee1 degradation; HeLa Luc-Wee1K328M stability, luciferase luminescence; 100% = proteasome inhibitor MG132 effect; reporter increase, % at 5 µM; actives 1.2% (n = 220,000); AID 1321;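 active = activation above the mean of all tested compounds plus 3 SD, set per screening run, cut at about 8.8% in these data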;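 note: cells exposed to compound for 20 h before luminescence read; 0% = DMSO alone and 100% = MG132 at 30 µM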
Numbers without * were called inactive; nt = no result given. Cut-off read from the data, not from the text of the source, unless noted: active = inhibition above about 50%; inactive = the rest.

SMILES	L major viab	CHOP inhibitor	Arbovirus anti	Rad51 HR inh	PKD1 inh	Wee1 stabilizer
COc1ccc(C)cc1NC(=O)c1ccccc1NS(=O)(=O)c1ccc(Cl)s1	7.6	32.6	-9.7	-20.5	-6.2	-2.1
COc1ccc(C(C)=O)cc1CSc1nc2ccccc2c(=O)n1-c1ccccc1	0.5	36.1	13.8	2.8	1.7	-0.8
CCCCOc1ccc(C(=S)N2CCC(C(N)=O)CC2)cc1	-5.0	-3.5	10.2	2.9	-0.8	-2.8
CCCNC(=O)Cc1c(C)oc2ccccc12	nt	-6.1	nt	5.5	nt	-2.5
Cc1ccc(C)c(NC(=O)COC(=O)CCC(=O)c2cccs2)c1	-0.1	-2.9	1.7	2.1	-0.6	-2.0
CCNC(=O)C1OC(n2cnc3c(NCc4ccccc4)ncnc32)C(O)C1O (stereo unspecified)	nt	-7.1	nt	nt	nt	nt
Fc1ccccc1NC(=S)Nc1ccc(CN2CCOCC2)cc1	4.6	9.0	1.9	nt	-5.5	-0.1
O=C(Cc1cccc(C(F)(F)F)c1)NCC(c1ccco1)N1CCCCC1 (stereo unspecified)	1.9	24.1	-1.6	-1.2	7.3	0.9
Cc1ccc(CNCC(O)(c2ccc(F)cc2)c2ccc(F)cc2)cc1	8.1	85.6*	-3.8	-0.7	-2.0	1.5
c1ccc(OCc2noc(CN3CCC(C4CCCCC4)C3)n2)cc1 (stereo unspecified)	54.5*	68.8	-9.5	10.4	-7.8	2.6
Cc1cc(C)n2nc(C(=O)Nc3cccc(S(=O)(=O)N(C)c4ccccc4)c3)nc2n1	nt	15.1	nt	-2.5	nt	-2.8
COC(=O)c1cccc(-c2ccc(C(c3c(C)[nH][nH]c3=O)c3c(C)[nH][nH]c3=O)o2)c1	92.4*	-6.3	-9.8	8.9	-4.0	1.8
COc1ccc(NS(=O)(=O)c2ccc(NC(=O)c3ccccc3)cc2)nn1	-8.9	30.1	1.2	nt	-1.4	10.8*
CCO[C@@H]1OC(C(=O)N2CCN(Cc3ccccc3)CC2)=C[C@H](c2coc3ccccc3c2=O)[C@H]1CCCO	4.9	12.7	-12.7	2.5	7.5	0.4
CC(Sc1nnc(-c2cccs2)n1Cc1ccccc1)C(=O)NCc1ccc2c(c1)OCO2 (stereo unspecified)	7.0	-5.7	-16.9	-3.5	3.0	10.4*
O=c1[nH]n2c(=O)c3c([nH]c2c1N=Nc1cccc(Cl)c1)CCC3	-7.4	9.2	34.5*	nt	30.4	6.3
Cc1cc(C)c2c(=O)[nH]c(SCC(=O)c3ccc(F)c(C)c3)nc2n1	-4.4	63.5	-11.9	-3.3	-7.7	-1.8
Cc1oc(-c2cccs2)nc1CN1CCC(CO)(CCOc2ccccc2)CC1	73.3*	6.9	-20.0	-1.9	4.1	-1.0
CCCSc1nsc(NC(=O)C(c2ccccc2)c2ccccc2)n1	9.6	92.7*	-33.5	-3.7	-8.5	-1.8
COC(=O)c1cc(C(=O)c2cccc(Cl)c2Cl)cn1C	5.4	65.4	-0.2	1.1	4.9	0.1
CCOC(=O)c1c(NC(=O)CSc2n[nH]c(-c3ccco3)n2)sc(C)c1C	-1.2	32.7	19.6	-6.7	2.9	-1.5
CCN(CC)c1ccc(NC(=O)c2ccccc2)cc1S(=O)(=O)Nc1ccccc1OC	99.5*	15.4	7.2	4.5	4.7	0.9
CC(C)CCNC(=O)C(c1ccco1)N(CCCO)C(=O)Cn1nnc(-c2ccc(F)cc2)n1 (stereo unspecified)	-5.0	-7.8	-8.3	2.0	-4.4	1.6
CCC(=O)N1CCN(c2ccc(NC(=O)COc3ccccc3Cl)cc2)CC1	2.9	10.4	-4.0	5.8	-8.7	-1.4
CC(C)COc1ccc(C(=O)Nc2ccc([N+](=O)[O-])cc2)cc1	2.1	60.9	4.2	6.5	0.9	-4.1
SMILES	L major viab	CHOP inhibitor	Arbovirus anti	Rad51 HR inh	PKD1 inh	Wee1 stabilizer
COC(=O)c1cn(NC(=O)Cc2ccccc2Br)c(=O)c2ccccc12	-3.4	7.6	-0.7	0.0	4.4	-0.8
CCC(=O)c1ccc(N2CCN(C(=O)c3ccc(Br)cc3)CC2)c(F)c1	-4.7	84.6*	12.3	0.7	-16.0	0.6
CC(=O)N/N=C/C1=CCC2CC1C2(C)C (stereo unspecified)	6.7	17.4	5.7	-9.9	-7.6	-0.9
COc1ccc(-c2c(C(F)(F)F)oc3c(CN4CCN(C)CC4)c(O)ccc3c2=O)cc1	99.8*	34.8	2.3	-2.1	-2.4	1.9
COc1ccc(N2C3=C(CC4=C2CCCC4=O)C(=O)CCC3)cc1	25.5	14.2	-7.5	-0.6	-4.5	1.6
CCN(C(=O)CSc1nnc2c3ccccc3n(CC)c2n1)C1CCS(=O)(=O)C1 (stereo unspecified)	-0.7	-8.2	-13.0	nt	3.1	-0.4
O=[N+]([O-])c1ccc(OCCN2CCNCC2)cc1	99.0*	-0.5	0.1	1.6	1.6	-0.3
COc1ccc(-c2csc(NC(=O)c3cccc(S(=O)(=O)N4CCN(C)CC4)c3)n2)cc1	63.1*	47.5	9.5	-5.8	0.4	-0.9
CCNC(=S)Nc1cc(OCC)c(N2CCOCC2)cc1OCC	63.7*	6.0	1.4	18.3	-12.3	-1.4
COc1ccc2cc(C(=O)Nc3ccc(O)cc3)sc(=O)c2c1OC	100.2*	3.1	-4.3	nt	10.6	0.5
Cc1ccc(-c2cc(C(=O)N(C)Cc3cnn(C)c3C)c3cc(Br)ccc3n2)cc1	5.3	8.1	2.4	-1.6	11.4	-3.0
Oc1cc2ccccc2cc1-c1n[nH]c(=S)o1	-10.8	0.1	10.2	-3.6	-7.5	8.9*
Cc1nn(-c2ccccc2)c(Cl)c1C(=O)NCC(=O)O	-5.7	6.3	15.8	-2.5	1.4	1.2
CC1=CC(=C2C(=O)c3ccccc3C2=O)C=C(C)O1	7.3	-16.1	-4.0	nt	-2.3	-0.9
COc1cc(CNC(C)(C)CO)cc(Br)c1OCc1ccccc1	79.7*	-11.7	-37.9	-19.6	-1.4	-2.2
COc1ccc(NC(=O)NCCCN2CCc3ccccc3C2)cc1	-0.5	32.4	-5.5	-3.4	-7.8	-3.4
O=C(Nc1ccccc1)N(Cc1ccccc1)CC(O)C(F)(F)F (stereo unspecified)	-6.9	-20.3	4.1	8.4	-4.8	-0.5
O=Cc1cc2ccccc2nc1SCCCF	58.2*	43.1	-0.8	-14.4	3.4	4.0
O=C(CCCN1C(=O)/C(=C/c2cccs2)SC1=S)Nc1ccc(C(=O)O)cc1	-9.1	23.1	21.9	nt	-1.7	-0.2
O=C(NC(NC(=S)Nc1ccccc1)C(Cl)(Cl)Cl)c1cccc(Cl)c1 (stereo unspecified)	74.9*	85.7*	-32.6	0.8	-9.8	-2.0
O/N=C/c1ccc(OCc2ccccc2)c(Br)c1	57.1*	27.5	-5.9	-8.3	-4.0	4.3
O=C(NCCO)c1cc([N+](=O)[O-])cc2c1C=Cc1ccccc1O2	95.2*	3.0	4.8	3.0	7.8	3.0
Cc1cc(NC(=O)Cn2nc(C)c([N+](=O)[O-])c2C)no1	0.8	-7.1	0.5	-1.4	-7.4	-0.8
CCCCCCCCn1ccc(=N)cc1	nt	62.1	nt	1.2	nt	-0.4
COc1ccc(C(=O)/C=C/c2ccc(OC)c(Cn3nnc4ccccc43)c2)cc1	85.2*	-79.7	36.9*	1.7	2.8	7.5

Source: PubChem
